Source: ChEMBL document CHEMBL1157420, “2-phenyl-4-piperazinylbenzimidazoles: orally active inhibitors of the gonadotropin releasing hormone (GnRH) receptor” (Bioorg Med Chem, 2008)
In brackets after ≈: the same amount, converted by molar mass. Activity calls are given as the source filed them. The calls are words filed in the database; no cut-off is given here.

What was measured:
[1] = AUC (0 to infinity) in rat at 1.0 mg/kg, iv; type: ADME, organism-based; design: time infinity, dose 1 mg/kg, route intravenous; conditions: plasma
[2] = molecular target: T1, Gonadotropin-releasing hormone receptor (Rattus norvegicus, UniProt P30969); assay: Displacement of [125I]-(D-Trp6)LHRH from rat recombinant GnRH receptor
T1 sequence (P30969 whole entry): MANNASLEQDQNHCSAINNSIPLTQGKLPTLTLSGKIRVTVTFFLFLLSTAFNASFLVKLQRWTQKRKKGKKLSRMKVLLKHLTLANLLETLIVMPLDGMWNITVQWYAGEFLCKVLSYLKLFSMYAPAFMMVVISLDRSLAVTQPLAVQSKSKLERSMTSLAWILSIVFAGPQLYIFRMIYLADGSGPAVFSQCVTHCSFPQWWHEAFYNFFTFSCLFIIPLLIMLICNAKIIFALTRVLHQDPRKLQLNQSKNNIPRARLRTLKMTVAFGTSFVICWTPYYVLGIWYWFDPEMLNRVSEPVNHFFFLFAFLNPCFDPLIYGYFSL
In short: (§1)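 Membranes from recombinant cells expressing human or rat GnRH receptor, made in 25 mM Tris-Cl pH 7.4 with 0.1% sodium azide and 0.1% BSA. 50 μg protein incubated with about 50,000 cpm 125I-(D-Trp6)-LHRH for 2 h at 4 °C, with increasing unlabeled competitor. Filtered on BSA-presoaked glass-fiber filters, washed twice, counted by gamma counter. Percent inhibition and IC50 derived.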

[3] = system: Rattus norvegicus; assay: Activity in orchidectomized castrated Sprague-Dawley rat assessed as reduction in LH level at 30 mg/kg, po after 24 hrs; type: functional, organism-based; design: dose 30 mg/kg; conditions: in the assay text read “after 1 to 6 hrs” for “after 24 hrs”
In short: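 Male Sprague–Dawley rats ten days post-castration, jugular-catheterized; basal blood drawn, then vehicle (2% Tween 80/0.04 N HCl) or antagonist given orally. Blood sampled at regular intervals, plasma LH measured by ELISA. Figure legend gives PEG 400 as vehicle, nine animals per group, t = 0 levels set to 100.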

[4] = Half life in rat plasma at 20 mg/kg, po; type: ADME, organism-based; design: dose 20 mg/kg, route oral
[5] = Half life in rat plasma at 1.0 mg/kg, iv; type: ADME, organism-based; design: dose 1 mg/kg, route intravenous
[6] = molecular target: 5-hydroxytryptamine receptor 2A (Homo sapiens, UniProt P28223); assay: Binding affinity to 5HT2A receptor
Chain of 5-hydroxytryptamine receptor 2A (P28223 whole entry): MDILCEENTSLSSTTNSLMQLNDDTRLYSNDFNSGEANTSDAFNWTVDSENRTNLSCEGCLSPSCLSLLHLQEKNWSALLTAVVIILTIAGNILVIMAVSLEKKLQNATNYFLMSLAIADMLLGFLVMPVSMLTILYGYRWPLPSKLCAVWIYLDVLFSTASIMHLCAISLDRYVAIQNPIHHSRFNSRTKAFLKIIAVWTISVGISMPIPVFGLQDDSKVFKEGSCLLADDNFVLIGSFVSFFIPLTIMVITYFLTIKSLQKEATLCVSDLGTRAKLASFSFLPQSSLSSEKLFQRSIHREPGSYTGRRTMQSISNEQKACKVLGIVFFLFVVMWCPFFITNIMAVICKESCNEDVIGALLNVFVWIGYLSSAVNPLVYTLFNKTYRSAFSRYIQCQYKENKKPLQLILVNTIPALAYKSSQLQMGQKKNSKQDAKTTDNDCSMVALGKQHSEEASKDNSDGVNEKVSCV

[7] = Volume of distribution at steady state in rat at 1.0 mg/kg, iv; type: ADME, organism-based; design: dose 1 mg/kg, route intravenous; conditions: in vivo, read-out: Vdss
[8] = Cmax in rat at 20 mg/kg, po; type: ADME, organism-based; design: dose 20 mg/kg, route oral; conditions: in vivo
[9] = molecular target: T1, Gonadotropin-releasing hormone receptor; assay: Antagonist activity at […] GnRH receptor in CO2 asphyxiated rat primary pituitary cells assessed as reduction in (D-Trp6)LHRH-induced LH release; type: functional, cell-based, Pituitary gland cell
In short: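 Anterior pituitaries from adult rats were minced, dissociated and plated at 30,000 cells/well in DMEM with 25 mM Hepes and 10% FBS, then cultured 72 h at 37 °C, 5% CO2. After washing, cells were treated 3 h in 0.1% BSA medium with an antagonist dose response plus an ED50 concentration of D-Trp6-LHRH. LH in medium measured by RIA; cell toxicity checked by CellTiter-Glo.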

[10] = molecular target: T2, Gonadotropin-releasing hormone receptor (Homo sapiens, UniProt P30968); assay: Antagonist activity at human recombinant GnRH receptor assessed as reduction in (D-Trp6)LHRH-induced myo-(1,2)-[3H]inositol production; type: functional
T2 sequence (P30968 whole entry): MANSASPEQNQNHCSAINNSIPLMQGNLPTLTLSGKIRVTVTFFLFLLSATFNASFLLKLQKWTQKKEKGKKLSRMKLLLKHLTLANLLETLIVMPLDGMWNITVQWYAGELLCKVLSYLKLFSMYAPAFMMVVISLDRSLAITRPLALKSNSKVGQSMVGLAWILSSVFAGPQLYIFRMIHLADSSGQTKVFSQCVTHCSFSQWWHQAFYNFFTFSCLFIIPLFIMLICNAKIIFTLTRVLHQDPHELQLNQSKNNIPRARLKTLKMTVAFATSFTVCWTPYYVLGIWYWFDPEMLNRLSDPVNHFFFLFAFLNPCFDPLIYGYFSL
In short: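 Recombinant cells expressing human GnRH receptor, pre-labeled with myo-(1,2)-3H-inositol, incubated 1 h in medium with lithium chloride and D-Trp6-LHRH, with or without antagonist. Cells then lysed and labeled inositol phosphates separated from inositol by […] and counted. Run in triplicate, repeated in three independent experiments; IC50 derived.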

[11] = Bioavailability in rat at 20 mg/kg, po; type: ADME, organism-based; conditions: in vivo
[12] = AUC (0 to infinity) in rat at 20 mg/kg, po; type: ADME, organism-based; design: time infinity, dose 20 mg/kg, route oral; conditions: plasma
[13] = Plasma clearance in rat at 1.0 mg/kg, iv; type: ADME, organism-based; design: dose 1 mg/kg, route intravenous
[14] = molecular target: T2, Gonadotropin-releasing hormone receptor; assay: Displacement of [125I]-(D-Trp6)LHRH from human recombinant GnRH receptor; in short: as §1
[15] = Tmax in rat at 20 mg/kg, po; type: ADME, organism-based; design: dose 20 mg/kg, route oral; conditions: in vivo
[16] = Cmax in rat at 10 mg/kg, po; type: ADME, organism-based; design: dose 10 mg/kg, route oral; conditions: in vivo
[17] = Tmax in rat at 10 mg/kg, po; type: ADME, organism-based; design: dose 10 mg/kg, route oral; conditions: in vivo
[18] = Half life in rat plasma at 10 mg/kg, po; type: ADME, organism-based; design: dose 10 mg/kg, route oral
[19] = Bioavailability in rat at 10 mg/kg, po; type: ADME, organism-based; conditions: in vivo
[20] = Membrane permeability by PAMPA assay; type: ADME; conditions: read-out: permeability
[21] = Metabolic stability in rat liver microsomes assessed as half life; type: ADME, Microsome
[22] = Solubility of compound at pH 7.4; type: physicochemical; conditions: buffer
[23] = AUC (0 to infinity) in rat at 10 mg/kg, po; type: ADME, organism-based; design: dose 10 mg/kg, route oral, time infinity; conditions: plasma
[24] = molecular target: T3, 5-hydroxytryptamine receptor 1A (Homo sapiens) (UniProt P08908); assay: Binding affinity to 5HT1A receptor at 10 uM
T3 sequence (whole entry): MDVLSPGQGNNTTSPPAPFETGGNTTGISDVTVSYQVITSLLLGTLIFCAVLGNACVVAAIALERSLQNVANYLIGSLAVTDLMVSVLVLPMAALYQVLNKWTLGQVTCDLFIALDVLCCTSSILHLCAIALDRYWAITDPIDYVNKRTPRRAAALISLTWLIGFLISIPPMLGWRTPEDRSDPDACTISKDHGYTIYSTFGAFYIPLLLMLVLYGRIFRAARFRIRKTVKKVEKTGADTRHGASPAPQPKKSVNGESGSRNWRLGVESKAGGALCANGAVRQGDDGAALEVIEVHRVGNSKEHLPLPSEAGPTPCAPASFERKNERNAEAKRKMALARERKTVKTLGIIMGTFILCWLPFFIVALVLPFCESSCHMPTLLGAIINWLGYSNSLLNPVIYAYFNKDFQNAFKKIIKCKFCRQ

[25] = molecular target: T4, Alpha-1A adrenergic receptor (Homo sapiens) (UniProt P35348); assay: Binding affinity to alpha1 adrenergic receptor at 10 uM
T4 sequence (whole entry): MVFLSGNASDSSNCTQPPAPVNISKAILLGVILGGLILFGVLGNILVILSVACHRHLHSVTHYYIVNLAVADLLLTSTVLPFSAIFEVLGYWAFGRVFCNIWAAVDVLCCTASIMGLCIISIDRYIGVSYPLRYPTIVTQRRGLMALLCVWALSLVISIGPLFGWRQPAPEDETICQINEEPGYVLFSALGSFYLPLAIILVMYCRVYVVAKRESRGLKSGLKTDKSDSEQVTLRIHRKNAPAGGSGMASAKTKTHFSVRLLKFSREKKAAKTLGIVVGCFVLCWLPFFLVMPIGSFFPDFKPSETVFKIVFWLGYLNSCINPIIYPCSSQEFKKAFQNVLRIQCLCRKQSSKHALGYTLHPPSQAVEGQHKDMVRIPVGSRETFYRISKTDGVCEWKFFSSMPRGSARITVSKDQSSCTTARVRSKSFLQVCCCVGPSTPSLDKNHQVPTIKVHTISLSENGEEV

[26] = molecular target: T5, 5-hydroxytryptamine receptor 1A (Homo sapiens, UniProt P08908); assay: Binding affinity to human 5HT1A receptor
T5 sequence (P08908 whole entry): T3 sequence (whole entry)

[27] = molecular target: T6, 5-hydroxytryptamine receptor 1D (Homo sapiens, UniProt P28221); assay: Binding affinity to human 5HT1D receptor
T6 sequence (P28221 whole entry): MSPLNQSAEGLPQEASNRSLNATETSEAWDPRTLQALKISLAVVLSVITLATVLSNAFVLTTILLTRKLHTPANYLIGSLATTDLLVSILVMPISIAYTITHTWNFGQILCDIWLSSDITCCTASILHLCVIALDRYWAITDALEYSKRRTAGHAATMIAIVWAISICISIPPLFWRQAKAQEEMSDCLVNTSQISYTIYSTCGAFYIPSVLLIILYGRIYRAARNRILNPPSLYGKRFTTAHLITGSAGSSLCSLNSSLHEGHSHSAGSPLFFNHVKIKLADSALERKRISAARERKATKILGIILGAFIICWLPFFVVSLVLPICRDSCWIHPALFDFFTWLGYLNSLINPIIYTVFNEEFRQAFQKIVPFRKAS

[28] = molecular target: T7, 5-hydroxytryptamine receptor 1B (Homo sapiens, UniProt P28222); assay: Binding affinity to human 5HT1B receptor
T7 sequence (P28222 whole entry): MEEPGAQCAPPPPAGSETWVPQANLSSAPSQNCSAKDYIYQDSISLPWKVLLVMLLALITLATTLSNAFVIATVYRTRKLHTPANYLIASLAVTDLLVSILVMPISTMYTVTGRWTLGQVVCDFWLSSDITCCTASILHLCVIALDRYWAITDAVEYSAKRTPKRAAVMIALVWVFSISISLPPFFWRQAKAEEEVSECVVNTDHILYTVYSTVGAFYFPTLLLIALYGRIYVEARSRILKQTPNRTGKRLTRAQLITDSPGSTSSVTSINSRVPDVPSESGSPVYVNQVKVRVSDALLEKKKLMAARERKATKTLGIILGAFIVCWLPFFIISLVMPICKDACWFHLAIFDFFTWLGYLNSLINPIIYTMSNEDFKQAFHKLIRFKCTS

[29] = molecular target: T7, 5-hydroxytryptamine receptor 1B; assay: Binding affinity to human 5HT1B receptor at 1000 nM
[30] = molecular target: T6, 5-hydroxytryptamine receptor 1D; assay: Binding affinity to human 5HT1D receptor at 1000 nM

SMILES | IC50 [2] [nM] | IC50 [9] [nM] | IC50 [10] [nM] | IC50 [14] [nM] | other results
CCn1cc(CN2CCN(c3cccc4[nH]c(-c5ccc(C(C)(C)C)cc5)nc34)CC2)c(=O)[nH]c1=O | 32 | 59 | 4 | 11 | AUC(0-inf) [1]: 190 ng·h/mL; Activity [3]: Active; half-life [4]: 3.1 h; half-life [5]: 1.1 h; Ki [6]: 230 nM; Vd [7]: 4.8 L/kg; Cmax [8]: 480 ng/mL; bioavailability [11]: 74%; AUC(0-inf) [12]: 2720 ng·h/mL; clearance [13]: 95 mL/min/kg; Tmax [15]: 0.67 h
CC(C)(C)c1ccc(-c2nc3c(N4CCN(Cc5c[nH]c(=O)[nH]c5=O)CC4)cccc3[nH]2)cc1 | 32 | 41 | 9.4 | 5.5 | AUC(0-inf) [1]: 355 ng·h/mL; Cmax [16]: 19 ng/mL; Tmax [17]: 1.8 h; half-life [18]: 5.8 h; half-life [5]: 3.5 h; bioavailability [19]: 5%; Vd [7]: 3.1 L/kg; Papp [20]: 0.6 ×10⁻⁶ cm/s; half-life [21]: 0.5 h; solubility [22]: 25 µg/mL (≈ 54.5 µM); clearance [13]: 47 mL/min/kg; AUC(0-inf) [23]: 200 ng·h/mL
CC(C)(C)c1ccc(-c2nc3c(N4CCN(Cc5cccc6[nH]c(=S)[nH]c56)CC4)cccc3[nH]2)cc1 | 110 | 240 | 14 | 6.2 | Activity [24]: 5%; Activity [25]: 7%
CC(C)(C)c1ccc(-c2nc3c(N4CCN(Cc5ccc6[nH]c(=O)c(=O)[nH]c6c5)CC4)cccc3[nH]2)cc1 | 40 | 25 | 1.7 | 4.9 | –
FC(F)(F)c1nc2c(N3CCN(CCCOc4cccc5[nH]c(=S)[nH]c45)CC3)cccc2[nH]1 | – | – | – | 3300 | Ki [26]: 2.3 nM
CC(C)(C)c1ccc(-c2nc3c(N4CCN(Cc5cccc6[nH]c(=O)c(=O)[nH]c56)CC4)cccc3[nH]2)cc1 | 72 | 480 | 24 | 5.7 | –
CC(C)(C)c1ccc(-c2nc3c(N4CCN(Cc5cccc6[nH]c(=O)[nH]c56)CC4)cccc3[nH]2)cc1 | 680 | 1500 | 63 | 8.7 | –
FC(F)(F)c1nc2c(N3CCN(CCOc4cccc5nc(C(F)(F)F)[nH]c45)CC3)cccc2[nH]1 | 15000 | 83000 | 9200 | 1500 | Ki [27]: 0.55 nM; Ki ([26]; read-out: Ki): 19 nM; Ki [28]: 60 nM
CC(C)c1ccc(-c2nc3c(N4CCN(CCOc5cccc6nc(C(F)(F)F)[nH]c56)CC4)cccc3[nH]2)cc1 | 990 | – | 450 | 120 | –
FC(F)(F)c1nc2c(N3CCN(CCOc4cccc5[nH]c(=S)[nH]c45)CC3)cccc2[nH]1 | 21000 | 76000 | 4500 | 790 | Ki ([26]; read-out: Ki): 2.8 nM; inhibition [29]: 67%; inhibition [30]: 67%
